Test results reported in ChEMBL document CHEMBL1140440, “Simple but highly effective three-dimensional chemical-feature-based pharmacophore model for diketo acid derivatives as hepatitis C virus RNA-dependent RNA polymerase inhibitors” (J Med Chem, 2005).

molecular target: RNA-directed RNA polymerase (Hepacivirus hominis, UniProt O39930); assay: Inhibitory concentration against NS5B HCV polymerase using [alpha-32P]UTP as radioligand (30 degree C for 2 h, at pH 7.5 with Tris-HCl buffer)
Procedure, shortened: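 Recombinant HCV RdRp (1 nM) in 20 mM Tris-HCl pH 7.5, 5 mM MgCl2, 1 mM DTT, 1 mM EDTA, RNase inhibitor, 50 µg/mL actinomycin D, 10 µg/mL RNA template, 0.5 mM ATP/CTP/GTP, [α-32P]UTP, limiting nucleotide 10 µM. 30 °C, 2 h; proteinase K stop, extraction, urea-PAGE, phosphorimaging. IC50s rescaled by a reference inhibitor's measured/literature IC50 ratio.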

Chain of RNA-directed RNA polymerase (O39930 whole entry): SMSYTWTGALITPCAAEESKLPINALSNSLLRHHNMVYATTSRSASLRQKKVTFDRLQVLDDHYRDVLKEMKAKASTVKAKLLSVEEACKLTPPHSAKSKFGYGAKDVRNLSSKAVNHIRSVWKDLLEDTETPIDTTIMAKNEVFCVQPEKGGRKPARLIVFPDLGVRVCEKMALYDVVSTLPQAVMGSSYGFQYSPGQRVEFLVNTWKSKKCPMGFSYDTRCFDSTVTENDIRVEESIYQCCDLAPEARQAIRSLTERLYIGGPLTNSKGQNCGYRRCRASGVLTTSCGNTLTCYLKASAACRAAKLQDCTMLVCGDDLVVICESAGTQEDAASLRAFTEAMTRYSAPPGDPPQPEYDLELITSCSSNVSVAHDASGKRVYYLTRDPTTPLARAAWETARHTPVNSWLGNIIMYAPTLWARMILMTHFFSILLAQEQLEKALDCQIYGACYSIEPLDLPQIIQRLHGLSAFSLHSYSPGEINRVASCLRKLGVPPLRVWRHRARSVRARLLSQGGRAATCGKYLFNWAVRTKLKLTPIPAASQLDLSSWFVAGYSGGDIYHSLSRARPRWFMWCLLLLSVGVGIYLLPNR

Row | Compound | IC50 [µM]
1 | O=C(O)C(=O)/C=C(\O)c1cccc(OCc2ccccc2)c1 | 8
2 | O=C(O)C(=O)/C=C(\O)c1ccccc1 | 5.6
3 | O=C(O)C(=O)/C=C(\O)c1cccc(O)c1 | 1
4 | O=C(O)C(=O)/C=C(\O)c1cccc(OCc2cc(-c3ccccc3)on2)c1 | 6
5 | O=C(O)C(=O)/C=C(\O)c1cccc(NC(=O)C(=O)O)c1 | 19
6 | O=C(O)C(=O)/C=C(\O)c1ccc(Cc2ccc(F)cc2)s1 | 65
7 | O=C(O)C(=O)/C=C(\O)c1cccn1Cc1ccc2ccccc2c1 | 13
8 | O=C(O)C(=O)/C=C(\O)c1cccc(Oc2ccccc2)c1 | 19
9 | Cn1cc(/C(O)=C/C(=O)C(=O)O)cc1Cc1cccc(F)c1 | 21
10 | O=C(O)C(=O)/C=C(\O)c1cccc(OCc2cccc(Oc3ccccc3)c2)c1 | 50
11 | Cc1ccc(/C(O)=C/C(=O)C(=O)O)o1 | 58
12 | O=C(O)C(=O)/C=C(\O)c1ccccc1Cc1ccc(F)cc1 | 8.3
13 | O=C(O)C(=O)/C=C(\O)c1ccc(Cc2cccc(F)c2)s1 | 74
14 | N#CCCCOc1ccccc1/C(O)=C/C(=O)C(=O)O | 0.38
15 | COc1cccc(/C(O)=C/C(=O)C(=O)O)c1 | 40
16 | O=C(O)C(=O)/C=C(\O)c1ccsc1 | 4
17 | N#Cc1cccc(Cn2ccc(/C(O)=C/C(=O)C(=O)O)c2)c1 | 4.6
18 | O=C(O)C(=O)/C=C(\O)c1ccc(Cc2ccccc2)s1 | 68
19 | N#CCCCOc1ccc(O)cc1/C(O)=C/C(=O)C(=O)O | 0.11
20 | O=C(O)C(=O)/C=C(\O)C12C[C@H]3C[C@@H](C1)C[C@@H](C2)C3 | 6.7
21 | O=C(O)C(=O)/C=C(\O)c1cccn1Cc1c(F)cccc1F | 7.4
22 | O=C(O)C(=O)/C=C(\O)c1ccc(N2CCCCC2)s1 | 8.2

Row | Compound | IC50 [µM]
23 | O=C(O)C(=O)/C=C(\O)c1cnc2cc(Cl)ccc2c1O | 26
24 | N#Cc1ccccc1Cn1cccc1/C(O)=C/C(=O)C(=O)O | 6.3
25 | Cc1cc(C)c(/C(O)=C/C(=O)C(=O)O)s1 | 8.2
26 | O=C(O)C(=O)/C=C(O)/C=C/c1cccn1Cc1cccc(F)c1 | 18
27 | O=C(O)C(=O)/C=C(\O)c1cccc(-c2ccccc2)c1 | 28
28 | Cc1sc(-c2ccccc2)cc1/C(O)=C/C(=O)C(=O)O | 167
29 | Cc1cc(/C(O)=C/C(=O)C(=O)O)c(C)o1 | 14
30 | CCCCS(=O)(=O)N1CCCC(Cc2ccc(Cl)cc2)(/C(O)=C/C(=O)C(=O)O)C1 (stereo unspecified) | 81.4
31 | O=C(O)C(=O)/C=C(\O)c1ccc(Cc2cccc(Cl)c2)s1 | 82
32 | Cc1coc(C)c1/C(O)=C/C(=O)C(=O)O | 48
33 | COc1ccc(Cn2cccc2/C=C/C(O)=C/C(=O)C(=O)O)cc1 | 16
34 | N#Cc1cccc(Cl)c1COc1cc(O)cc(/C(O)=C/C(=O)C(=O)O)c1 | 0.1
35 | O=C(O)C(=O)/C=C(\O)c1cccc(NS(=O)(=O)c2cc(Cl)c(Cl)cc2Cl)c1 | 0.049
36 | O=C(O)C(=O)/C=C(\O)c1cccc(NS(=O)(=O)c2cc(Cl)cc(Cl)c2)c1 | 0.14
37 | O=C(O)C(=O)/C=C(\O)c1cc2c(s1)-c1cc(F)ccc1OC2 | 27
38 | Cn1cc(C(=O)c2ccc(F)cc2)cc1/C=C/C(O)=C/C(=O)C(=O)O | 16
39 | O=C(O)C(=O)/C=C(\O)c1ccco1 | 50
40 | O=C(O)C(=O)/C=C(\O)c1ccsc1Cc1ccc(F)cc1 | 18
41 | O=C(O)C(=O)/C=C(\O)c1cccn1Cc1ccc(O)cc1 | 13
42 | O=C(O)C(=O)/C=C(\O)c1ccc(-c2ccc(F)c(Cl)c2)o1 | 41
43 | O=C(O)C(=O)/C=C(\O)c1ccccc1OCc1ccccc1 | 44
44 | O=C(O)C(=O)/C=C(\O)c1cccn1Cc1cccc(F)c1 | 30

Row | Compound | IC50 [µM]
45 | O=C(O)C(=O)/C=C(\O)c1cc(I)cn1Cc1ccc(F)cc1 | 18
46 | O=C(O)C(=O)/C=C(\O)c1cccc(N2CCCC2)c1 | 84
47 | O=C(O)C(=O)/C=C(\O)c1sccc1Cc1cccc(F)c1 | 9.9
48 | O=C(O)C(=O)/C=C(\O)c1cccc(OCc2cccc3ccccc23)c1 | 0.67
49 | N#CCCCCn1cccc1/C(O)=C/C(=O)C(=O)O | 13
50 | Cc1cccc(/C(O)=C/C(=O)C(=O)O)c1 | 12
51 | O=C(O)C(=O)/C=C(\O)c1ccsc1Sc1cccc(Cl)c1 | 7.5
52 | COc1cccc(Cn2cccc2/C(O)=C/C(=O)C(=O)O)c1 | 7.6
53 | O=C(O)C(=O)/C=C(\O)c1cccc(NCc2ccccc2)c1 | 17
54 | O=C(O)C(=O)/C=C(\O)c1cccn1Cc1ccccc1 | 29
55 | Cc1ccc(/C(O)=C/C(=O)C(=O)O)c(C)c1 | 2
56 | O=C(O)C(=O)/C=C(\O)c1cccc(OCc2ccsc2C(=O)O)c1 | 0.95
57 | O=C(O)C(=O)/C=C(O)/C=C/c1c[nH]c2ccc(Cl)cc12 | 18
58 | N#Cc1cc(Cl)c(Cl)cc1COc1cccc(/C(O)=C/C(=O)C(=O)O)c1 | 0.056
59 | O=C(O)C(=O)/C=C(\O)c1ccsc1Cc1cccc(F)c1 | 80
60 | O=C(O)C(=O)/C=C(\O)c1cccn1Cc1ccccc1Cl | 24
61 | O=C(O)C(=O)/C=C(\O)c1cccc(Cc2cc(Br)cc(Br)c2)c1 | 32
62 | O=C(O)C(=O)/C=C(\O)c1cccc(OCc2ccc(-c3ccccc3)cc2)c1 | 50
63 | O=C(O)C(=O)/C=C(\O)c1cccn1Cc1ccc(F)cc1 | 93
64 | O=C(O)C(=O)/C=C(\O)c1cc(O)cc(OCc2ccccc2)c1 | 1.4
65 | Cc1ccccc1Cn1cccc1/C=C/C(O)=C/C(=O)C(=O)O | 18
66 | Cc1ccc(Cn2cccc2/C=C/C(O)=C/C(=O)C(=O)O)cc1 | 28
